Experimental data of several laboratories.
Each line is one published result; the experiments were not run side by side.
Target: Peripheral plasma membrane protein CASK (CASK, Homo sapiens, UniProt O14936)
One construct used (O14936 1-926): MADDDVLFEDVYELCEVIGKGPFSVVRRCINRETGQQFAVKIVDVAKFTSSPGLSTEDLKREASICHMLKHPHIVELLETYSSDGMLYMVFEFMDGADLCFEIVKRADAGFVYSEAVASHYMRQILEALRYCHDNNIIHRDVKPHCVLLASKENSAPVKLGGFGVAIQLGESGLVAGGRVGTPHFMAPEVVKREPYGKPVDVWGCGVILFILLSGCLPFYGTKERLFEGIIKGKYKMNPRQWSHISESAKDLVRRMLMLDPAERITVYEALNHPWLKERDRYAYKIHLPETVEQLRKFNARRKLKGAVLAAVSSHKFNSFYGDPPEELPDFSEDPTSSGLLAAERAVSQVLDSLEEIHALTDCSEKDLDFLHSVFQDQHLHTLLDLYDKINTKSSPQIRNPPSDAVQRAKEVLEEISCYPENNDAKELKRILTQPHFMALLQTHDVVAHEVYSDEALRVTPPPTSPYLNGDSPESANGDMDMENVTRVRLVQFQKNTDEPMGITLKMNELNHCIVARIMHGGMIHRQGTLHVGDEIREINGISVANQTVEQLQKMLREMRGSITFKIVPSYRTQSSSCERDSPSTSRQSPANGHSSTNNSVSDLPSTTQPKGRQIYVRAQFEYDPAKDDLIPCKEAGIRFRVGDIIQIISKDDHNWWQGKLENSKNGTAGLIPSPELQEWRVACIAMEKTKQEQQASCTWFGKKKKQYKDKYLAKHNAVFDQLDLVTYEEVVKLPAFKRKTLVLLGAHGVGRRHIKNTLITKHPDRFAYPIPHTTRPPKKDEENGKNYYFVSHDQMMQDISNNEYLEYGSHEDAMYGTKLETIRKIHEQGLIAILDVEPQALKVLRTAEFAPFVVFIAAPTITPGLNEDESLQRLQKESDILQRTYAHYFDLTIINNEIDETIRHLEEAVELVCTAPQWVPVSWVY

Cc1nc(C2CCN(C(=O)c3ccc(OC(F)(F)F)cc3N)CC2)c2ncc(N3CCN(C)CC3)cc2n1 — remaining binding (cell-free assay, competition with immobilised ligand; 1 µM): 87%
Cc1cnc(Nc2ccc(C(=O)N3CCC(N4CCCC4)CC3)cc2)nc1-c1cc2ccccc2s1 — remaining binding (binding, competition with immobilised ligand; 1 µM): 100%
CSc1cccnc1N1CCN(Cc2nc3ccccc3[nH]2)CC1 — remaining binding (cell-free assay, competition with immobilised ligand; 1 µM): 100%
O=C(c1ccc(Nc2nccc(-c3cc4ccccc4s3)n2)cc1)N1CCC(N2CCCC2)CC1 — remaining binding (binding, competition with immobilised ligand; 1 µM): 85%
CNC(=O)[C@@H]1CC[C@@H](n2c(-c3ccc4cnccc4c3)nc3ccc(C(=O)NCc4cccc(C(N)=O)c4)cc32)C1 — remaining binding (binding, competition with immobilised ligand; 1 µM): 82%
CN(C)c1nccc(-c2cnn3ncccc23)n1 — remaining binding (binding, competition with immobilised ligand; 1 µM): 90%
FC(F)(F)Oc1cccc(-c2cnc3ccc(-c4ccncc4)nn23)c1 — remaining binding (cell-free assay, competition with immobilised ligand; 5 µM): 50%
c1cncc(-c2cccc(Nc3nccc(NC4CCCCC4)n3)c2)c1 — remaining binding (binding, competition with immobilised ligand; 10 µM): 76%
C[C@@H]1CCN(c2nccc(-c3cnn4ncccc34)n2)C1 — remaining binding (binding; 1 µM): 84%
CCCCN(CCCC)C(=O)CN1C[C@@H](c2cc(OC)c3c(c2)OCO3)[C@H](C(=O)O)[C@H]1CC(C)(C)CCC — remaining binding (cell-free assay, competition with immobilised ligand; 1 µM): 90.5%
CN(C)c1ncc(F)c(-c2cnn3ncccc23)n1 — remaining binding (binding, competition with immobilised ligand; 1 µM): 79%
Cn1nc(C(=O)NCc2ccc(C(=O)O)cc2)cc1-c1ccc2[nH]ccc2c1 — remaining binding (cell-free assay, competition with immobilised ligand; 0.1 µM): 69%
Nc1ncc2c(n1)-c1c([nH]c3ccc(C#CC4CC4)cc13)CCCC2 — remaining binding (binding, competition with immobilised ligand; 1 µM): 88%
O=C(Nc1c[nH]nc1C(=O)NC1CCNCC1)c1cc(F)cc(F)c1 — remaining binding (binding, competition with immobilised ligand; 1 µM): 66%
O=C(Nc1cccnn1)N1CCC(=Cc2cccc(Oc3ccc(C(F)(F)F)cn3)c2)CC1 — remaining binding (cell-free assay, competition with immobilised ligand; 1 µM): 92%
N[C@@H]1CCN(c2nccc(-c3cnn4ncccc34)n2)C1 — remaining binding (binding; 1 µM): 100%
O=C(c1ccc(Nc2ncc(Cl)c(-c3cc4ccccc4s3)n2)cc1)N1CCC(N2CCCC2)CC1 — remaining binding (binding, competition with immobilised ligand; 1 µM): 74%
F[C@@H]1CCN(c2nccc(-c3cnn4ncccc34)n2)C1 — remaining binding (binding; 1 µM): 100%
COc1cnc(Nc2cccc(S(N)(=O)=O)c2)nc1N1CCN(c2ccccc2)CC1 — remaining binding (binding, competition with immobilised ligand; 1 µM): 95%
CN(CCCC(F)(F)F)c1nccc(-c2cnn3ncccc23)n1 — remaining binding (binding; 1 µM): 100%
O=c1nc(-c2ccccn2)sc2ccccc12 — remaining binding (binding, competition with immobilised ligand; 1 µM): 84%
